Data reported in ChEMBL document CHEMBL1158372, “Design, synthesis, and biological evaluation of novel triazole derivatives as inhibitors of cytochrome P450 14alpha-demethylase” (2009).
≈ marks a conversion by molar mass, not a printed value.

How the values were obtained:
Type in all cases: functional
Candida albicans = assay: Antifungal activity against Candida albicans ATCC 76615 after 24 hrs by micro-broth dilution method; conditions: ATCC 76615, 24 h
Procedure, shortened: (§1)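 NCCLS (M27-A2) broth microdilution in 96-well format. Compounds in DMSO, serially diluted in growth medium, inoculated, incubated at 35 °C, and read at 24 h (C. albicans ATCC76615) or 72 h (Cry. neoformans ATCC32609). MIC80 is the first well with about 80% less growth than the drug-free well. Three independent runs per agent; the mean of replicates is reported.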

Cryptococcus neoformans = assay: Antifungal activity against Cryptococcus neoformans ATCC 32609 after 72 hrs by micro-broth dilution method; conditions: ATCC 32609, 72 h; procedure, shortened: as §1
Candida parapsilosis = assay: Antifungal activity against Candida parapsilosis by micro-broth dilution method; conditions: Lodderomyces parapsilosis
Procedure, shortened: (§2)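 Broth microdilution in 96-well plates following the NCCLS method. DMSO solutions of test agents were serially diluted in growth medium, inoculated, and incubated at 35 °C. MIC80 is the first well showing roughly 80% growth reduction versus the drug-free control. C. albicans ATCC76615 and Cry. neoformans ATCC32609 served as quality-control strains. Each test was done three times; the mean of replicates is reported.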

Candida tropicalis = assay: Antifungal activity against Candida tropicalis by micro-broth dilution method; procedure, shortened: as §2
Trichophyton rubrum = assay: Antifungal activity against Trichophyton rubrum by micro-broth dilution method; procedure, shortened: as §2
Pichia kudriavzevii = assay: Antifungal activity against Candida krusei by micro-broth dilution method; procedure, shortened: as §2
Nannizzia gypsea = assay: Antifungal activity against Microsporum gypseum by micro-broth dilution method; procedure, shortened: as §2
Aspergillus fumigatus = assay: Antifungal activity against Aspergillus fumigatus by micro-broth dilution method; procedure, shortened: as §2

Structure (SMILES)	MIC80 (Candida albicans) [µg/mL]	MIC80 (Cryptococcus neoformans) [µg/mL]	MIC80 (Candida parapsilosis) [µg/mL]	MIC80 (Candida tropicalis) [µg/mL]	MIC80 (Trichophyton rubrum) [µg/mL]	MIC80 (Pichia kudriavzevii) [µg/mL]	MIC80 (Nannizzia gypsea) [µg/mL]	MIC80 (Aspergillus fumigatus) [µg/mL]
C=CCN(Cc1ccc(CC)cc1)CC(O)(Cn1cncn1)c1ccc(F)cc1F (centres undefined)	0.25 (≈ 0.606 µM)	0.25 (≈ 0.606 µM)	1 (≈ 2.42 µM)	0.0156 (≈ 0.0378 µM)	1 (≈ 2.42 µM)	0.25 (≈ 0.606 µM)	0.0625 (≈ 0.152 µM)	> 64
C=CCN(Cc1ccc(C(=O)OCC)cc1)CC(O)(Cn1cncn1)c1ccc(F)cc1F (centres undefined)	0.0039 (≈ 0.00854 µM)	1 (≈ 2.19 µM)	1 (≈ 2.19 µM)	0.25 (≈ 0.548 µM)	0.25 (≈ 0.548 µM)	0.0625 (≈ 0.137 µM)	0.25 (≈ 0.548 µM)	> 64
C=CCN(Cc1ccc(C(=O)Oc2ccccc2C(=O)OC)cc1)CC(O)(Cn1cncn1)c1ccc(F)cc1F (centres undefined)	0.0625 (≈ 0.111 µM)	> 64	4 (≈ 7.11 µM)	16 (≈ 28.4 µM)	64 (≈ 114 µM)	16 (≈ 28.4 µM)	4 (≈ 7.11 µM)	> 64
C=CCN(Cc1ccccc1F)CC(O)(Cn1cncn1)c1ccc(F)cc1F (centres undefined)	0.0039 (≈ 0.00969 µM)	0.0625 (≈ 0.155 µM)	0.0156 (≈ 0.0388 µM)	0.0625 (≈ 0.155 µM)	0.25 (≈ 0.621 µM)	0.0156 (≈ 0.0388 µM)	0.0039 (≈ 0.00969 µM)	> 64
C=CCN(Cc1ccc(Cl)cc1Cl)CC(O)(Cn1cncn1)c1ccc(F)cc1F (centres undefined)	1 (≈ 2.21 µM)	1 (≈ 2.21 µM)	0.25 (≈ 0.551 µM)	0.25 (≈ 0.551 µM)	1 (≈ 2.21 µM)	0.25 (≈ 0.551 µM)	1 (≈ 2.21 µM)	16 (≈ 35.3 µM)
C=CCN(Cc1ccc(C(=O)OCCCC)cc1)CC(O)(Cn1cncn1)c1ccc(F)cc1F (centres undefined)	0.25 (≈ 0.516 µM)	1 (≈ 2.06 µM)	1 (≈ 2.06 µM)	1 (≈ 2.06 µM)	1 (≈ 2.06 µM)	1 (≈ 2.06 µM)	1 (≈ 2.06 µM)	> 64
C=CCN(Cc1ccc(C(=O)Oc2ccc([N+](=O)[O-])cc2)cc1)CC(O)(Cn1cncn1)c1ccc(F)cc1F (centres undefined)	0.25 (≈ 0.455 µM)	1 (≈ 1.82 µM)	1 (≈ 1.82 µM)	1 (≈ 1.82 µM)	4 (≈ 7.28 µM)	1 (≈ 1.82 µM)	0.25 (≈ 0.455 µM)	> 64
C=CCN(Cc1cccc(F)c1)CC(O)(Cn1cncn1)c1ccc(F)cc1F (centres undefined)	0.0156 (≈ 0.0388 µM)	0.0625 (≈ 0.155 µM)	0.0625 (≈ 0.155 µM)	0.0625 (≈ 0.155 µM)	0.25 (≈ 0.621 µM)	0.0625 (≈ 0.155 µM)	0.0156 (≈ 0.0388 µM)	> 64
